Some results are limits rather than exact numbers.

Here are results for 13 compounds from ChEMBL document CHEMBL1132467, “Structural specificity of chloroquine-hematin binding related to inhibition of hematin polymerization and parasite growth” (J Med Chem, 1999).

The test system of data set [1] is Plasmodium falciparum. The data set is described as follows: Parasite growth in chloroquine-sensitive Plasmodium falciparum NF54. The data set is classed as functional, organism-based. The gist of the method:
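P. falciparum NF54 or K1 was maintained by the Trager-Jensen culture method with minor variations. Growth inhibition was measured by a semiautomated microdilution assay on asynchronous stock cultures.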

Data set [2] relates to Plasmodium falciparum. The data set is described as follows: Parasite growth in chloroquine-resistant Plasmodium falciparum K1.
The target of data set [3] is hematin (cell-free polymerization, no protein). The data set is described as follows: Inhibition of hematin polymerization.
Data set [4] can be described thus: Association constant evaluated towards Hematin mu-oxo dimer.

Consider `CCN(CC)CC(C)Nc1ccnc2cc(Cl)ccc12` (stereo not given), for which the half-inhibitory concentration (IC50) in the data set on Plasmodium falciparum [1] came out at 0.041 µM; in the data set on Plasmodium falciparum [2], 0.093 µM; in data set [3], 18 µM. In data set [4], the Ka stood at 270000 M⁻¹.
For `CCN(CC)CCCC(C)Nc1ccnc2ccccc12` (stereo not given), the values for the IC50 (in the data set on Plasmodium falciparum [1]; in the data set on Plasmodium falciparum [2]; in data set [3]) were 0.35 µM, 8 µM and greater than 2500 µM, respectively. In data set [4], the Ka worked out at 85000 M⁻¹.
Turning to `CCN(CC)CCCC(C)Nc1cc(C)nc2cc(Cl)ccc12` (stereo not given), the IC50 in the data set on Plasmodium falciparum [1] is 0.15 µM; with Plasmodium falciparum [2], 1.1 µM. The Ka in data set [4] worked out at 91000 M⁻¹.
In the case of `CCN(CC)CCCC(C)Nc1ccnc2cc(N)ccc12` (stereo not given), the IC50 is 2.6 µM with Plasmodium falciparum [1], 4.3 µM in the data set with Plasmodium falciparum [2] and greater than 2500 µM in data set [3]. The compound further had a Ka in data set [4] of 290000 M⁻¹.
On to `CCN(CC)CCCC(C)Nc1ccnc2ccc(Cl)cc12` (stereo not given), for which the concentration for half-maximal inhibition (IC50) with Plasmodium falciparum [1] is 0.17 µM; in the data set on Plasmodium falciparum [2], 4.9 µM; in data set [3], greater than 2500 µM.
In the case of `CCNc1ccnc2cc(Cl)ccc12`, the IC50 worked out at 0.82 µM in the data set with Plasmodium falciparum [1], 0.87 µM in the data set on Plasmodium falciparum [2] and 70 µM in data set [3]. In data set [4], this compound registered a Ka of 46000 M⁻¹.
Consider `CCN(CC)CCCC(C)Nc1ccnc2cc([N+](=O)[O-])ccc12` (stereo not given), for which the IC50 was determined as 0.015 µM in the data set with Plasmodium falciparum [1] and 0.068 µM in the data set with Plasmodium falciparum [2]. In addition, the Ka in data set [4] turned out to be 290000 M⁻¹.
As to `CCC(CC)CCCC(C)Nc1ccnc2cc(Cl)ccc12` (stereo not given), the IC50 is 0.054 µM with Plasmodium falciparum [1] and 0.2 µM in the data set on Plasmodium falciparum [2]. The compound also gave a Ka in data set [4] of 79000 M⁻¹.
Take `CCN(CC)CCCC(C)Nc1c(C)cnc2cc(Cl)ccc12` (stereo not given): the values for the IC50 (with Plasmodium falciparum [1]; in the data set with Plasmodium falciparum [2]; in data set [3]) were 0.02 µM, 0.059 µM and 15 µM, respectively. In addition, in data set [4], the Ka came to 150000 M⁻¹.
Take `CCN(CC)CCCC(C)Nc1ccnc2cc(Br)ccc12` (stereo not given): the IC50 in the data set on Plasmodium falciparum [1] amounted to 0.093 µM; with Plasmodium falciparum [2], 1.4 µM. This compound came in with a Ka in data set [4] of 120000 M⁻¹.
For `CCN(CC)CCCCC(C)Nc1ccnc2cc(Cl)ccc12` (stereo not given), the IC50 in the data set on Plasmodium falciparum [1] turned out to be 0.024 µM; in the data set with Plasmodium falciparum [2], 0.42 µM. This compound also came in with a Ka in data set [4] of 150000 M⁻¹.
For `Nc1ccnc2cc(Cl)ccc12`, the values for the IC50 in the data set with Plasmodium falciparum [1] and in the data set on Plasmodium falciparum [2] were 1.7 µM and 1 µM, respectively. The compound further returned a Ka in data set [4] of 52000 M⁻¹.
As for `CCNCCCC(C)Nc1ccnc2cc(Cl)ccc12` (stereo not given) [DESETHYLCHLOROQUINE], the IC50 in the data set with Plasmodium falciparum [1] is 0.045 µM; in the data set on Plasmodium falciparum [2], 1.3 µM; in data set [3] it was 15 µM. For the same compound, the Ka in data set [4] stood at 180000 M⁻¹.

The term IC50 denotes the concentration that gives 50% inhibition. Low readings indicate inhibition by little substance, high ones a need for much substance.
